ChEMBL document CHEMBL5252669, “Semisynthetic blasticidin S ester derivatives show enhanced antibiotic activity” (RSC Med Chem, 2023)
Values after ≈ are worked out from the molar mass of the structure shown. Active and inactive are the calls of the source. The rule behind the calls is not given here.

Experiments:
[1] = Selectivity index, ratio of CC50 for human MRC5 cells to IC50 for methicillin resistant Staphylococcus aureus; type: toxicity; conditions: read-out: Ratio CC50/IC50
Candida albicans [2] = assay: Antifungal activity against Candida albicans incubated for 16 hrs by broth microdilution method; type: functional
[3] = Selectivity index, ratio of CC50 for human MRC5 cells to IC50 for MexAB-OprM deleted Pseudomonas aeruginosa; type: toxicity; conditions: read-out: Ratio CC50/IC50
Saccharomyces cerevisiae = assay: Antifungal activity against Saccharomyces cerevisiae incubated for 16 hrs by broth microdilution method; type: functional
Pseudomonas aeruginosa = assay: Antibacterial activity against MexAB-OprM deleted Pseudomonas aeruginosa incubated for 16 hrs by broth microdilution method; type: functional, organism-based; conditions: for IC50: 16 h; for MIC: time 16 hrs
Staphylococcus aureus [4] = assay: Antibacterial activity against NorA deleted Staphylococcus aureus incubated for 16 hrs by broth microdilution method; type: functional, organism-based; conditions: for IC50: 16 h; for MIC: time 16 hrs
Summary of the method: (§1)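 Cation-adjusted Mueller-Hinton broth microdilution. Overnight cultures from single colonies were diluted to OD600 0.004. Final compound range was 256–2 μg mL−1 in 1:1 methanol/water vehicle, with doxycycline and vehicle controls. Plates were incubated 16 h at 37 °C. OD600 was normalized to controls, and MIC was the lowest concentration inhibiting >90% growth. Two biological replicates in duplicate; reported as a range.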

[5] = Selectivity index, ratio of CC50 for human MRC5 cells to IC50 for Enterococcus faecalis ATCC 29212; type: toxicity; conditions: read-out: Ratio CC50/IC50
Enterococcus [6] = assay: Antibacterial activity against vancomycin-resistant Enterococcus incubated for 20 hrs by broth microdilution method
Staphylococcus aureus [7] = assay: Antibacterial activity against wild type Staphylococcus aureus 8810 incubated for 16 hrs by broth microdilution method; type: functional, organism-based; conditions: for IC50: Staphylococcus aureus, 8810, 16 h; for MIC: Staphylococcus aureus, 8810, time 16 hrs; summary of the method: as §1
[8] = Selectivity index, ratio of CC50 for human MRC5 cells to IC50 for vancomycin-resistant Enterococcus; type: toxicity; conditions: read-out: Ratio CC50/IC50
[9] = Cytotoxicity against human MRC5 cells incubated for 24 hrs by MTS assay; type: toxicity, cell-based
Summary of the method: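 MRC-5 lung fibroblasts seeded 5000 per well; medium replaced with compound 16–192 μg mL−1 or matching 1:1 methanol:water vehicle; 24 h, then MTS 3–4 h; absorbance 490 nm; viability relative to untreated cells, normalized to vehicle; CC50 from two independent assays in duplicate, mean ± SD.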

Staphylococcus aureus [10] = assay: Antibacterial activity against methicillin resistant Staphylococcus aureus ATCC 43300 incubated for 16 hrs by broth microdilution method; type: functional, organism-based; conditions: for IC50: ATCC 43300, 16 h; for MIC: ATCC 43300, time 16 hrs; summary of the method: as §1
[11] = Selectivity index, ratio of CC50 for human MRC5 cells to IC50 for Acinetobacter baumannii ATCC 17978; type: toxicity; conditions: read-out: Ratio CC50/IC50
Acinetobacter baumannii = assay: Antibacterial activity against Acinetobacter baumannii ATCC 17978 incubated for 16 hrs by broth microdilution method; type: functional, organism-based; conditions: for IC50: ATCC 17978, 16 h; for MIC: ATCC 17978, time 16 hrs
Klebsiella pneumoniae = assay: Antibacterial activity against Klebsiella pneumoniae ATCC 29665 incubated for 16 hrs by broth microdilution method; type: functional, organism-based; conditions: for IC50: ATCC 29665, 16 h; for MIC: ATCC 29665, time 16 hrs
[12] = Selectivity index, ratio of CC50 for human MRC5 cells to IC50 for Staphylococcus aureus; type: toxicity; conditions: read-out: Ratio CC50/IC50
Enterococcus faecalis [13] = assay: Antibacterial activity against Enterococcus faecalis ATCC 29212 incubated for 20 hrs by broth microdilution method; conditions: ATCC 29212, 20 h
[14] = Selectivity index, ratio of CC50 for human MRC5 cells to IC50 for NorA deleted Staphylococcus aureus; type: toxicity; conditions: read-out: Ratio CC50/IC50
[15] = Selectivity index, ratio of CC50 for human MRC5 cells to IC50 for Klebsiella pneumoniae ATCC 29665; type: toxicity; conditions: read-out: Ratio CC50/IC50
Enterococcus [16] = assay: Antibacterial activity against vancomycin-resistant Enterococcus assessed as zone of inhibition incubated for 18 hrs by spot on lawn assay; type: functional, organism-based
Summary of the method: (§2)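 Spot-on-lawn assay. Plates of 1.5% agar in LB were overlaid with 0.7% LB agar seeded with overnight culture at 0.01 OD600. Aqueous 5 mg mL−1 solutions were spotted at 35, 25, 10 and 5 μg, with a 1:1 water/methanol vehicle spot. After 18 h at 37 °C, inhibition zone diameters were measured with a ruler.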

Staphylococcus aureus [17] = assay: Antibacterial activity against methicillin resistant Staphylococcus aureus assessed as zone of inhibition incubated for 18 hrs by spot on lawn assay; type: functional, organism-based; summary of the method: as §2
Staphylococcus aureus [18] = assay: Antibacterial activity against Staphylococcus aureus assessed as zone of inhibition incubated for 18 hrs by spot on lawn assay; type: functional, organism-based
Summary of the method: (§3)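 Overnight LB cultures diluted to OD600 0.01 in 0.7% LB top agar, overlaid on 1.5% LB agar; 5 mg mL−1 aqueous compound spotted at 35, 25, 10 and 5 μg with 1:1 water/methanol vehicle spot; 37 °C, 18 h; inhibition zone diameter measured by ruler.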

Enterococcus faecalis [19] = assay: Antibacterial activity against Enterococcus faecalis ATCC 29212 assessed as zone of inhibition incubated for 18 hrs by spot on lawn assay; type: functional, organism-based; summary of the method: as §3
Staphylococcus aureus [20] = assay: Antibacterial activity against NorA deleted Staphylococcus aureus assessed as zone of inhibition incubated for 18 hrs by spot on lawn assay; type: functional, organism-based; summary of the method: as §3
Candida albicans [21] = assay: Antifungal activity against Candida albicans assessed as zone of inhibition incubated for 18 hrs by spot on lawn assay; type: functional, organism-based; summary of the method: as §3

SMILES	selectivity ratio [1]	MIC (Candida albicans [2])	selectivity ratio [3]	MIC (Saccharomyces cerevisiae)	IC50 (Pseudomonas aeruginosa)	MIC (Pseudomonas aeruginosa)	IC50 (Staphylococcus aureus [4])	MIC (Staphylococcus aureus [4])	selectivity ratio [5]	IC50 (Enterococcus [6])	MIC (Enterococcus [6])	IC50 (Staphylococcus aureus [7])	MIC (Staphylococcus aureus [7])	selectivity ratio [8]	CC50 at 24 h [9]	IC50 (Staphylococcus aureus [10])	MIC (Staphylococcus aureus [10])	selectivity ratio [11]	IC50 (Acinetobacter baumannii)	MIC (Acinetobacter baumannii)	also measured
CCCCCCOC(=O)[C@H]1O[C@@H](n2ccc(N)nc2=O)C=C[C@@H]1NC(=O)C[C@@H](N)CCN(C)C(=N)N	0.4	> 32 µg/mL	0.2	16 µg/mL (≈ 31.6 µM)	77.2 µg/mL (≈ 152 µM)	> 128 µg/mL	18 µg/mL (≈ 35.5 µM)	32 µg/mL (≈ 63.2 µM)	1.6	140 µg/mL (≈ 276 µM)	256 µg/mL (≈ 505 µM)	27.1 µg/mL (≈ 53.5 µM)	64 µg/mL (≈ 126 µM)	0.1	18.4 µg/mL (≈ 36.3 µM)	43.2 µg/mL (≈ 85.3 µM)	128 µg/mL (≈ 253 µM)	0.3	52.4 µg/mL (≈ 103 µM)	128 µg/mL (≈ 253 µM)	IC50 (Klebsiella pneumoniae): 67.1 µg/mL (≈ 132 µM); MIC (Klebsiella pneumoniae): 128 µg/mL (≈ 253 µM); selectivity ratio [12]: 0.7; IC50 (Enterococcus faecalis [13]): 11.4 µg/mL (≈ 22.5 µM); MIC (Enterococcus faecalis [13]): 16 µg/mL (≈ 31.6 µM); selectivity ratio [14]: 1; selectivity ratio [15]: 0.3
CCCCOC(=O)[C@H]1O[C@@H](n2ccc(N)nc2=O)C=C[C@@H]1NC(=O)C[C@@H](N)CCN(C)C(=N)N	0.7	> 256 µg/mL	0.3	64 µg/mL (≈ 134 µM)	79.8 µg/mL (≈ 167 µM)	> 128 µg/mL	34.6 µg/mL (≈ 72.3 µM)	64 µg/mL (≈ 134 µM)	1.3	130 µg/mL (≈ 272 µM)	256 µg/mL (≈ 535 µM)	23.9 µg/mL (≈ 49.9 µM)	64 µg/mL (≈ 134 µM)	0.2	21.2 µg/mL (≈ 44.3 µM)	28.1 µg/mL (≈ 58.7 µM)	64 µg/mL (≈ 134 µM)	0.3	61.5 µg/mL (≈ 129 µM)	> 128 µg/mL	Activity (Enterococcus [16]): Active; Activity (Staphylococcus aureus [17]): Active; Activity (Staphylococcus aureus [18]): Active; Activity (Enterococcus faecalis [19]): Active; Activity (Staphylococcus aureus [20]): Active; IC50 (Klebsiella pneumoniae): 82.1 µg/mL (≈ 172 µM); MIC (Klebsiella pneumoniae): > 128 µg/mL; selectivity ratio [12]: 0.9; IC50 (Enterococcus faecalis [13]): 16.1 µg/mL (≈ 33.6 µM); MIC (Enterococcus faecalis [13]): 32 µg/mL (≈ 66.9 µM); selectivity ratio [14]: 0.6; Activity (Candida albicans [21]): inactive; selectivity ratio [15]: 0.3
CCOC(=O)[C@H]1O[C@@H](n2ccc(N)nc2=O)C=C[C@@H]1NC(=O)C[C@@H](N)CCN(C)C(=N)N.Cl.Cl.Cl	0.5	> 256 µg/mL	0.1	32 µg/mL	67 µg/mL	> 128 µg/mL	20 µg/mL	32 µg/mL	0.9	34.4 µg/mL	64 µg/mL	11.6 µg/mL	32 µg/mL	0.3	8.9 µg/mL	17 µg/mL	32 µg/mL	0.3	30.4 µg/mL	64 µg/mL	Activity (Enterococcus [16]): Active; Activity (Staphylococcus aureus [17]): Active; Activity (Staphylococcus aureus [18]): Active; Activity (Enterococcus faecalis [19]): Active; Activity (Staphylococcus aureus [20]): Active; IC50 (Klebsiella pneumoniae): 73.9 µg/mL; MIC (Klebsiella pneumoniae): > 128 µg/mL; selectivity ratio [12]: 0.8; IC50 (Enterococcus faecalis [13]): 9.9 µg/mL; MIC (Enterococcus faecalis [13]): 16 µg/mL; selectivity ratio [14]: 0.4; Activity (Candida albicans [21]): inactive; selectivity ratio [15]: 0.1
CN(CC[C@H](N)CC(=O)N[C@H]1C=C[C@H](n2ccc(N)nc2=O)O[C@@H]1C(=O)O)C(=N)N.Cl	0.2	64 µg/mL	0.2	16 µg/mL	73 µg/mL	128 µg/mL	> 256 µg/mL	> 256 µg/mL	0.3	> 256 µg/mL	> 256 µg/mL	77 µg/mL	128 µg/mL	< 0.1	16.1 µg/mL	79.7 µg/mL	128 µg/mL	0.2	70.4 µg/mL	128 µg/mL	IC50 (Klebsiella pneumoniae): 74.8 µg/mL; MIC (Klebsiella pneumoniae): 128 µg/mL; selectivity ratio [12]: 0.2; IC50 (Enterococcus faecalis [13]): 52.5 µg/mL; MIC (Enterococcus faecalis [13]): 128 µg/mL; selectivity ratio [14]: < 0.1; Activity (Candida albicans [21]): Active; selectivity ratio [15]: 0.2
